The source made the active and inactive calls.
Assays:
[1] = target: T1, Kappa-type opioid receptor (Homo sapiens, UniProt P41145); assay: Agonist activity at human kappa opioid receptor transfected in CHO cells assessed as stimulation of [35S]GTPgammaS binding after 60 mins by scintillation counting analysis relative to control; type: functional, cell-based
In short: (§1)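 Membranes from CHO cells stably expressing human KOR (15 μg protein/tube) or MOR (7.5 μg protein/tube) were incubated for 60 min at 30 °C with 12 compound concentrations, 3 μM GDP and […] [35S]GTPγS. Nonspecific binding used 10 μM GTPγS. Filtration, scintillation counting; % stimulation over basal. ≥3 experiments, triplicate.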

Mu-type opioid receptor [2] = target: T2, Mu-type opioid receptor (Homo sapiens, UniProt P35372); assay: Antagonist activity at human mu opioid receptor transfected in CHO cells assessed as inhibition of DAMGO-induced [35S]GTPgammaS binding after 60 mins by scintillation counting analysis; type: functional, cell-based
In short: (§2)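 Membranes from CHO cells expressing human MOR (7.5 μg protein/tube) were incubated with test compound plus 200 nM DAMGO, 3 μM GDP and […] [35S]GTPγS. Incubation was 60 min at 30 °C in Tris/MgCl2/NaCl/EGTA buffer, pH 7.4. Bound label was measured by filtration and scintillation counting. At least 3 experiments, each in triplicate.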

Homo sapiens [3] = organism: Homo sapiens; assay: Selectivity ratio of Ki for human mu opioid receptor to Ki for human kappa opioid receptor
Mu-type opioid receptor [4] = target: T2, Mu-type opioid receptor; assay: Antagonist activity at human mu opioid receptor transfected in CHO cells assessed as inhibition of […] [35S]GTPgammaS binding after 60 mins by scintillation counting analysis relative to control; type: functional, cell-based
[5] = target: T1, Kappa-type opioid receptor; assay: Displacement of [3H]-U69593 from human kappa opioid receptor transfected in CHO cells after 60 mins; type: cell-based
[6] = target: T1, Kappa-type opioid receptor; assay: Agonist activity at human kappa opioid receptor transfected in CHO cells assessed as stimulation of [35S]GTPgammaS binding after 60 mins by scintillation counting analysis; type: functional, cell-based; in short: as §1
Mu-type opioid receptor [7] = target: T2, Mu-type opioid receptor; assay: Agonist activity at human mu opioid receptor transfected in CHO cells assessed as stimulation of [35S]GTPgammaS binding after 60 mins by scintillation counting analysis; type: functional, cell-based; in short: as §1
[8] = target: Delta-type opioid receptor (Homo sapiens, UniProt P41143); assay: Displacement of [3H]-naltrindole from human delta opioid receptor transfected in CHO cells after 3 hrs; type: cell-based
Homo sapiens [9] = organism: Homo sapiens; assay: Selectivity ratio of Ki for human delta opioid receptor to Ki for human kappa opioid receptor
Mu-type opioid receptor [10] = target: T2, Mu-type opioid receptor; assay: Antagonist activity at human mu opioid receptor transfected in CHO cells assessed as inhibition of DAMGO-induced [35S]GTPgammaS binding after 60 mins by scintillation counting analysis relative to control; type: functional, cell-based; in short: as §2
Mu-type opioid receptor [11] = target: T2, Mu-type opioid receptor; assay: Agonist activity at human mu opioid receptor transfected in CHO cells assessed as stimulation of [35S]GTPgammaS binding after 60 mins by scintillation counting analysis relative to control; type: functional, cell-based; in short: as §1
Mu-type opioid receptor [12] = target: T2, Mu-type opioid receptor; assay: Displacement of [3H]-DAMGO from human mu opioid receptor transfected in CHO cells after 60 mins; type: cell-based
Rattus norvegicus [13] = assay: Toxicity in Sprague-Dawley rat assessed as suppression of intracranial self-stimulation reward function at 0.25 to 2 mg/kg, ip measured for 1 hr; type: organism-based; parameters: dose 0.25-2 mg/kg, route intraperitoneal; settings: in vivo
In short: (§3)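 Male Sprague-Dawley rats with lateral hypothalamic medial forebrain bundle electrodes were given test drug i.p. in increasing doses (n=6/cohort). One series was 0–4.0 mg/kg in 20% DMSO/water; the other was 1.0–30.0 mg/kg in 0.9% saline. ICSS thresholds and maximum response rates were measured over four 15-min rate-frequency trials after baseline. Results were expressed as 100 × post/pre-treatment.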

Rattus norvegicus [14] = assay: Toxicity in Sprague-Dawley rat assessed as suppression of intracranial self-stimulation reward function at 4 mg/kg, ip measured over 15 to 60 mins; type: organism-based; parameters: dose 4 mg/kg, route intraperitoneal; settings: in vivo; in short: as §3
Rattus norvegicus [15] = assay: (§4) Reduction of reward potentiation effect of cocaine in ip dosed Sprague-Dawley rat assessed as blockade of cocaine-madiated reduction of intracranial self-stimulation threshold administered for 15 mins prior to cocaine challenge measured 15 mins post dose and 1 hr post cocaine challenge; type: functional, organism-based
In short: (§5)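 Male Sprague-Dawley rats carried medial forebrain bundle electrodes and were trained by the rate-frequency method to stable thresholds (n=6/cohort). Baseline came from three 15-min functions. Test drug was given i.p. in increasing doses: 0, 0.5, 1.0, 2.0 mg/kg, or 0, 3.0, 10.0, 30.0 mg/kg. […] Data were expressed as 100 × post/pre.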

Rattus norvegicus [16] = assay: Toxicity in Sprague-Dawley rat assessed as suppression of intracranial self-stimulation reward function at 1 to 30 mg/kg, ip measured for 1 hr; type: organism-based; parameters: dose 1-30 mg/kg, route intraperitoneal; settings: in vivo; in short: as §3
Rattus norvegicus [17] = assay: as §4, with “threshold at 3 to 30 mg/kg” for “threshold”; type: functional, organism-based; in short: as §5

Chain of Delta-type opioid receptor (P41143 whole entry): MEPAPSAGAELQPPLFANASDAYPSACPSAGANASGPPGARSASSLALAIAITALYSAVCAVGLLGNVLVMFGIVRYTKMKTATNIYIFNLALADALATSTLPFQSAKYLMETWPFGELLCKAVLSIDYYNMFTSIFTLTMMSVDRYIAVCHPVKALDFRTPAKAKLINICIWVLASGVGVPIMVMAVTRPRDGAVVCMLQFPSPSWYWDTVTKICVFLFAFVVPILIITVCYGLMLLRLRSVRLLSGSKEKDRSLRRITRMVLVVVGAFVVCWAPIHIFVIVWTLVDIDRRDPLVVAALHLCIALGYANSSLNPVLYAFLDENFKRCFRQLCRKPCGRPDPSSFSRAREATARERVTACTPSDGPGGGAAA
T1 sequence (P41145 whole entry): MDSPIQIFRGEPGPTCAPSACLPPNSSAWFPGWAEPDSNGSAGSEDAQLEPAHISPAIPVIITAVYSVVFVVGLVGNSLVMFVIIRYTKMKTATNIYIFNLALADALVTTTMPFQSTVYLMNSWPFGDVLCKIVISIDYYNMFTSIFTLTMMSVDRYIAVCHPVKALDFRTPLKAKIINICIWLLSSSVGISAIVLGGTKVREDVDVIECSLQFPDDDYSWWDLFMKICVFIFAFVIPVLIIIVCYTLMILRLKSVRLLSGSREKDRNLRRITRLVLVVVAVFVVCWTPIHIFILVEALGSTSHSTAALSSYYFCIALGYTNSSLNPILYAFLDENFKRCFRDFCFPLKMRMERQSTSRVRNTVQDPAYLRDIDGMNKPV
T2 sequence (P35372 whole entry): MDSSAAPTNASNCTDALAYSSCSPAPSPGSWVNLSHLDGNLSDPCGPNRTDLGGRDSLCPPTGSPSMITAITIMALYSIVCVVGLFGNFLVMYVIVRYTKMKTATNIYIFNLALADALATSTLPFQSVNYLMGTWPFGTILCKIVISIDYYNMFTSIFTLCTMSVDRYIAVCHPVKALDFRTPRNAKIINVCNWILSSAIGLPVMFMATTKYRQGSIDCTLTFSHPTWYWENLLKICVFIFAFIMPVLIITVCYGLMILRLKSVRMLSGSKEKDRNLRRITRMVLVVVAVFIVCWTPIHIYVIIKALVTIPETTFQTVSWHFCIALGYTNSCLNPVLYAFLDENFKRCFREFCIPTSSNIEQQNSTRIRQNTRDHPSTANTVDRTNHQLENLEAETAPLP

Compound	Emax [1]	IC50 (Mu-type opioid receptor [2])	Ratio Ki (Homo sapiens [3])	Imax (Mu-type opioid receptor [4])	Ki [5]	EC50 [6]	EC50 (Mu-type opioid receptor [7])	Ki [8]	Ratio Ki (Homo sapiens [9])	Imax (Mu-type opioid receptor [10])	Emax (Mu-type opioid receptor [11])	Ki (Mu-type opioid receptor [12])	Activity (Rattus norvegicus [13])	Activity (Rattus norvegicus [14])	Activity (Rattus norvegicus [15])	Activity (Rattus norvegicus [16])	Activity (Rattus norvegicus [17])
COc1ccc2c(c1)[C@]13CCN(CC4CC4)[C@H](C2)[C@@H]1Cc1sc(NC(C)=O)nc1C3	120%	500 nM	0.73	inactive	9 nM	140 nM	80 nM	4.6 nM	0.51	60%	47%	6.6 nM					
CNc1nc2c(s1)C[C@H]1[C@H]3Cc4ccc(O)cc4[C@@]1(CCN3CC1CC1)C2	85%	2.5 nM	1.7	27%	0.084 nM	1.3 nM	0.52 nM	0.43 nM	5.1	76%	25%	0.14 nM					
Nc1nc2cc3c(cc2s1)C[C@@H]1[C@@H]2CCCC[C@]32CCN1CC1CC1				inactive													
CNc1nc2c(s1)C[C@H]1[C@H]3Cc4ccc(OC)cc4[C@@]1(CCN3CC1CC1)C2	140%	650 nM	2.7	inactive	3.6 nM	97 nM	51 nM	1.6 nM	0.44	76%	28%	9.6 nM					
COc1ccc2c(c1)[C@]13CCN(CC4CC4)[C@H](C2)[C@@H]1Cc1sc(N)nc1C3	140%	640 nM	3.5	inactive	1.9 nM	49 nM	39 nM	13 nM	6.8	69%	24%	6.7 nM					
Oc1ccc2c(c1)[C@@]13CCCC[C@H]1[C@@H](C2)N(CC1CCC1)CC3 [BUTORPHAN]													Non-toxic	Toxic	Dose-dependent effect		
Nc1nc2c(s1)C[C@H]1[C@H]3Cc4ccc(O)cc4[C@@]1(CCN3CC1CC1)C2	59%			49%		0.61 nM										Non-toxic	inactive
